{
  "source": "paper PMC8354861",
  "about": "(Bioorganic & Medicinal Chemistry, 2021)",
  "key": {"SARS-CoV-2": {"test_system": "SARS-CoV-2", "assay": "Antiviral activity against SARS-CoV-2 in Vero E6 cells", "assay_type": "cell-based"}, "[1]": {"assay": "Stability in simulated intestinal fluid", "assay_type": "in vitro ADME", "conditions": "SIF with pancreatin", "how_it_was_run": "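Simulated intestinal fluid was made to the USP recipe: KH2PO4, 0.2 M NaOH and 10 g/L pancreatin, adjusted to pH 6.8. Test compound stock (2 μM in DMF) was diluted into the fluid and incubated at 37 °C for up to 24 h, sampled at 0, 1, 2, 3, 4, 6 and 24 h. Reactions were stopped with ice-cold acetonitrile, centrifuged, and supernatants analysed by HPLC.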"}, "ICR mice": {"test_system": "ICR mice", "assay": "Acute toxicity study in ICR mice", "assay_type": "in vivo", "how_it_was_run": "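Male ICR mice (28–36 g), 15 animals randomised into five groups of three, fasted 16 h. Each group received one oral gavage dose of test compound at 50, 100, 200, 500 or 1000 mg/kg in 5% DMSO, 5% Solution Hs15 and 90% saline. Mortality was recorded over 7 days; body weight, organ weight and tissue histology were assessed after sacrifice.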"}, "[2]": {"conditions": "rats; cited from earlier work"}, "physchem": {"assay": "physchem", "conditions": "pH 6"}, "[3]": {"conditions": "cynomolgus monkeys; cited from earlier work"}, "[4]": {"conditions": "dogs; cited from earlier work"}},
  "note": "Where two headings read alike, the source gives them in different places.",
  "data": [
    {"compound": "N#C[C@@]1(c2cc(Cl)c3c(N)ncnn23)O[C@H](CO)[C@@H](O)[C@H]1O", "note": "[Compound 1a, (2R,3R,4S,5R)-2-(4-amino-5-chloropyrrolo[2,1-f][1,2,4]triazin-7-yl)-3,4-dihydroxy-5-(hydroxymethyl)tetrahydrofuran-2-carbonitrile]", "values": [
      {"measurement": "anti-SARS-CoV-2 activity (in words)", "setting": "SARS-CoV-2", "result": "loss of the anti-SARS-CoV-2 activity"}
    ]},
    {"compound": "N#C[C@@]1(c2cc(F)c3c(N)ncnn23)O[C@H](CO)[C@@H](O)[C@H]1O", "note": "[Compound 1c, (2R,3R,4S,5R)-2-(4-amino-5-fluoropyrrolo[2,1-f][1,2,4]triazin-7-yl)-3,4-dihydroxy-5-(hydroxymethyl)tetrahydrofuran-2-carbonitrile]", "values": [
      {"measurement": "anti-SARS-CoV-2 activity (in words)", "setting": "SARS-CoV-2", "result": "able to inhibit the viral replication"},
      {"measurement": "anti-SARS-CoV-2 activity (in words)", "setting": "SARS-CoV-2; listed as 3c", "result": "moderate anti-SARS-CoV-2 activity"}
    ]},
    {"compound": "N#Cc1cc([C@]2(C#N)O[C@H](CO)[C@@H](O)[C@H]2O)n2ncnc(N)c12", "note": "[Compound 1d, 4-amino-7-((2R,3R,4S,5R)-2-cyano-3,4-dihydroxy-5-(hydroxymethyl)tetrahydrofuran-2-yl)pyrrolo[2,1-f][1,2,4]triazine-5-carbonitrile]", "values": [
      {"measurement": "anti-SARS-CoV-2 activity (in words)", "setting": "SARS-CoV-2", "result": "loss of the anti-SARS-CoV-2 activity"}
    ]},
    {"compound": "OC[C@H]1O[C@@H](c2ccc3c(NO)ncnn23)[C@H](O)[C@@H]1O", "note": "[Compound 3b, (2S,3R,4S,5R)-2-(4-(hydroxyamino)pyrrolo[2,1-f][1,2,4]triazin-7-yl)-5-(hydroxymethyl)tetrahydrofuran-3,4-diol]", "values": [
      {"measurement": "anti-SARS-CoV-2 activity (in words)", "setting": "SARS-CoV-2", "result": "did not show any antiviral activity"}
    ]},
    {"compound": "CC(C)C(=O)O[C@H]1[C@@H](O)[C@](C#N)(c2ccc3c(N)ncnn23)O[C@@H]1CO", "note": "[Compound 5a, (2R,3S,4R,5R)-5-(4-aminopyrrolo[2,1-f][1,2,4]triazin-7-yl)-5-cyano-4-hydroxy-2-(hydroxymethyl)tetrahydrofuran-3-yl isobutyrate]", "values": [
      {"measurement": "stability in SIF (in words)", "setting": "[1]", "result": "good stability"}
    ]},
    {"compound": "CC(C)C(=O)OC[C@H]1O[C@@](C#N)(c2ccc3c(N)ncnn23)[C@H](O)[C@@H]1O", "note": "[Compound 5c, ((2R,3S,4R,5R)-5-(4-aminopyrrolo[2,1-f][1,2,4]triazin-7-yl)-5-cyano-3,4-dihydroxytetrahydrofuran-2-yl)methyl isobutyrate]", "values": [
      {"measurement": "well tolerated oral dosage", "setting": "ICR mice; single oral dose", "result": "up to 1000 mg/kg"},
      {"measurement": "mortality", "setting": "ICR mice; single oral gavage 50-1000 mg/kg, 7-day observation period", "result": "No mortality"},
      {"measurement": "changes in body weight, organ weight, or tissue histology", "setting": "ICR mice; single oral gavage 50-1000 mg/kg, after sacrifice", "result": "No significant changes"}
    ]},
    {"compound": "CCC(CC)COC(=O)[C@H](C)N[P@](=O)(OC[C@H]1O[C@@](C#N)(c2cc(F)c3c(N)ncnn23)[C@H](O)[C@@H]1O)Oc1ccccc1", "note": "[Compound 7, 2-ethylbutyl ((S)-(((2R,3S,4R,5R)-5-(4-amino-5-fluoropyrrolo[2,1-f][1,2,4]triazin-7-yl)-5-cyano-3,4-dihydroxytetrahydrofuran-2-yl)methoxy)(phenoxy)phosphoryl)-L-alaninate]", "values": [
      {"measurement": "anti-SARS-CoV-2 activity (in words)", "setting": "SARS-CoV-2", "result": "reduced activity"}
    ]},
    {"compound": "N#C[C@@]1(c2ccc3c(N)ncnn23)O[C@H](CO)[C@@H](O)[C@H]1O", "note": "[GS-441524]", "values": [
      {"measurement": "F (oral bioavailability)", "setting": "[2]", "result": 33, "unit": "%"},
      {"measurement": "solubility", "setting": "physchem", "result": 105, "unit": "µg/mL"},
      {"measurement": "F (oral bioavailability)", "setting": "[3]", "result": 8.3, "unit": "%"},
      {"measurement": "F (oral bioavailability)", "setting": "[4]", "result": 85, "unit": "%"}
    ]},
    {"compound": "(3R,4S,5R)-2-(4-aminopyrrolo[2,1-f][1,2,4]triazin-7-yl)-2-cyclopropyl-5-(hydroxymethyl)tetrahydrofuran-3,4-diol [Compound 2d]", "values": [
      {"measurement": "Inhibition rate", "setting": "SARS-CoV-2; at 5 µM", "result": "<10", "unit": "%"}
    ]}
  ]
}
